Experimental data taken from ChEMBL document CHEMBL5712072, “Epigenetic targeting of Hedgehog pathway transcriptional output through BET bromodomain inhibition” (Nat Med, 2014).
Active and inactive are the calls of the source. No cut-off for these calls is given here.

Legend:
[1] = system: Hh-Light2; test: Upregulation of Gli1 mRNA level in […] Hh-Light2 cells at 1 microM by qRT-PCR analysis; format: functional, cell-based
How it was run: (§1)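 Hh-Light2 (mouse 3T3 Gli-luciferase reporter line) cells were stimulated with Shh-N conditioned medium or SAG, alone or with JQ1 1 uM. Gli1, Gli2, Ptch1, Sufu, Smo and Brd4 mRNA were measured by SYBR Green qRT-PCR. Values are mean of triplicates ± SD.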

[2] = system: Hh-Light2; test: Upregulation of Ptch1 mRNA level in […] Hh-Light2 cells at 1 microM by qRT-PCR analysis; format: functional, cell-based; how it was run: as §1
[3] = system: Hh-Light2; test: Upregulation of Gli2 mRNA level in […] Hh-Light2 cells at 1 microM by qRT-PCR analysis; format: functional, cell-based; how it was run: as §1
[4] = system: Hh-Light2; test: Upregulation of Smo mRNA level in […] Hh-Light2 cells at 1 microM by qRT-PCR analysis; format: functional, cell-based; how it was run: as §1
[5] = system: Hh-Light2; test: Upregulation of Sufu mRNA level in […] Hh-Light2 cells at 1 microM by qRT-PCR analysis; format: functional, cell-based; how it was run: as §1
[6] = system: Hh-Light2; test: Downregulation of Brd4 mRNA level in […] Hh-Light2 cells at 1 microM by qRT-PCR analysis; format: functional, cell-based; how it was run: as §1
[7] = target: Bromodomain-containing protein 4 (Danio rerio) (UniProt F1R5H6); test: Inhibition of BRD4 in danio rerio assessed as decrease in GFP mRNA expression level by qRT-PCR analysis
Chain of Bromodomain-containing protein 4 (Danio rerio) (F1R5H6 whole entry): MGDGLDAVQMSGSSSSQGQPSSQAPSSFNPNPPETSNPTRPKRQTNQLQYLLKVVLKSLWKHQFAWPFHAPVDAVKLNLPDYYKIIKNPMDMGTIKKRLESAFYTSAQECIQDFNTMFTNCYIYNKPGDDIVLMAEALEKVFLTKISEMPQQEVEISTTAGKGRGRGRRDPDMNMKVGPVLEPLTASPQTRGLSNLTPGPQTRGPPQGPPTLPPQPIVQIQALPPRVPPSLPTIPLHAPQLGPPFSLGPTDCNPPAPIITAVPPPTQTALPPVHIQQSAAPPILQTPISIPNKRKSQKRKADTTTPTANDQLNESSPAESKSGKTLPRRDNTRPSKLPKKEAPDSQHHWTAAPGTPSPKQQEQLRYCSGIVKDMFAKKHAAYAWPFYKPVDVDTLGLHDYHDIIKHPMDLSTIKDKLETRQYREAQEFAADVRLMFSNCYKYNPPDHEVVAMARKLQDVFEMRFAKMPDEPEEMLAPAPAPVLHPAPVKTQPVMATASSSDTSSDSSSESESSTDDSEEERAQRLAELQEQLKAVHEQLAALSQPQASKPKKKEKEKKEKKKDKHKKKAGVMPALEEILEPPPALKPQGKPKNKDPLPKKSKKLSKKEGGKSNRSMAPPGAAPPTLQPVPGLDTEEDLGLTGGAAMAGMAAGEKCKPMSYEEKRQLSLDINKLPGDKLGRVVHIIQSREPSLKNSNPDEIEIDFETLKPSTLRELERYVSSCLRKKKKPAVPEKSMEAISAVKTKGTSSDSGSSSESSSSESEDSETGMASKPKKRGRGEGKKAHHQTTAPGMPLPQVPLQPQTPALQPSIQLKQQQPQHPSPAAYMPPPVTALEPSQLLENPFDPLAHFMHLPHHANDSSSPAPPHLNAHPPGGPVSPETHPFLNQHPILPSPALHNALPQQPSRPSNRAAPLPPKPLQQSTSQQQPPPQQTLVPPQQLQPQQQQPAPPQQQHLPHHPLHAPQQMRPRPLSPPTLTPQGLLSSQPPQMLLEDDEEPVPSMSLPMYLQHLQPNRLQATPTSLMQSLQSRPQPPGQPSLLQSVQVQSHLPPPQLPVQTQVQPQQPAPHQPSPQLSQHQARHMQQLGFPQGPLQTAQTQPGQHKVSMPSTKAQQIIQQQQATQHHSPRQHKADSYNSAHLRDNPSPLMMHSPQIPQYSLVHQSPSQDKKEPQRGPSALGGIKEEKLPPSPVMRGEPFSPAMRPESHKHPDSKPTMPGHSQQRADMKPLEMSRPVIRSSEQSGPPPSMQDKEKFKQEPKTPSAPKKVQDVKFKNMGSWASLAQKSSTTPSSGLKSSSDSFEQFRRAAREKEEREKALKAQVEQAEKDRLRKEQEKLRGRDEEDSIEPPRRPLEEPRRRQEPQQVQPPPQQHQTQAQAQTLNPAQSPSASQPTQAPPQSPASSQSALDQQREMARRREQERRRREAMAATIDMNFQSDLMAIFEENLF

[8] = species on record: Danio rerio; test: Effect on heat shock treated transgenic zebra fish assessed as increase in eye diameter; format: functional, organism-based
How it was run: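 Tg(hsp70l:shha-EGFP)+/− x TL embryos were heat shocked at 38 °C for 15 min at the 8-somite stage, then placed directly in JQ1 (0.6 or 6.0 um) or DMSO. At […] embryos were sorted GFP+/− into fresh drug. Eye dorsal axis length was scored at 56 hpf, n=12 per group; Student's t-test.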

[9] = system: MEF; test: Downregulation of Gli1 mRNA level in Sufu-/- MEF cells at 1 microM by qRT-PCR analysis; format: functional, cell-based; details: Mus musculus
How it was run: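 Sufu−/− MEFs were treated with DMSO or inhibitors at 1 uM, and Gli1/Gli2 mRNA was measured by SYBR Green qRT-PCR (mean of triplicates ± SD). A time course with JQ1 1 uM included a 3 h point.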

[10] = system: MEF; test: Downregulation of Gli2 transcription in Sufu-/- MEF cells at 1 microM by […] analysis; format: functional, cell-based; details: Mus musculus
[11] = system: MEF; test: Downregulation of BRD4 mRNA level in Sufu-/- MEF cells by qRT-PCR analysis; format: functional, cell-based; details: Mus musculus
[12] = system: Hh-Light2; test: Inhibition of full length murine Gli2 expressed in […] Hh-Light2 cells assessed as reduction in mRNA level at 1 microM by qRT-PCR analysis; format: cell-based; details: Mus musculus
How it was run: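 Hh-Light2 cells were transiently transfected with HA-Gli2-FL using Turbofect and treated 24 h later with 1 uM JQ1, GDC-0449, LDE225 or SANT-1. Gli1 mRNA was measured by qRT-PCR. Values are mean of triplicates ± SD.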

[13] = system: Hh-Light2; test: Upregulation of Ptch1 mRNA level in […] Hh-Light2 cells transfected with full length murine Gli2 by RT-PCR analysis; format: functional, cell-based; details: dose 1.0 µM
How it was run: (§2)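 Hh-Light2 cells were transiently transfected with HA-Gli2-FL (murine) or Myc-GLI2-DN (N-terminally truncated human) and treated with drugs 24 h post-transfection. Ptch1 mRNA was measured by qRT-PCR. Values are mean of triplicates ± SD.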

[14] = system: Hh-Light2; test: Upregulation of Ptch1 mRNA level in […] Hh-Light2 cells transfected with […] GlI2 by RT-PCR analysis; format: functional, cell-based; details: dose 1.0 µM; how it was run: as §2
[15] = system: Med1; test: Downregulation of Gli1mRNA expression in […] Med1 cells at 1 microM by qRT-PCR analysis; format: functional, cell-based
How it was run: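 Med1-MB cells were treated with JQ1 1 uM, and Gli1 mRNA was measured by SYBR Green qRT-PCR. Values are mean of triplicates ± SD.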

[16] = system: Medulloblastoma cell; test: Downregulation of Smo mRMA expression in […] Medulloblastoma cell expressing wildtype SMO at 1 microM by qRT-PCR analysis; format: functional, cell-based
How it was run: (§3)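 SmoWT-MB cells were treated with JQ1 at 1 uM (GDC-0449 or LDE225 at 0.1 uM as comparators). Gli1, Gli2, Smo, Sufu and Brd4 mRNA were measured by SYBR Green quantitative RT-PCR. Values are mean of triplicates ± SD.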

[17] = system: Medulloblastoma cell; test: Downregulation of sufu mRMA expression in […] Medulloblastoma cell expressing wildtype SMO at 1 microM by qRT-PCR analysis; format: functional, cell-based; how it was run: as §3
[18] = system: Medulloblastoma cell; test: Downregulation of BRD4 mRMA expression in […] Medulloblastoma cell expressing wildtype SMO at 1 microM by qRT-PCR analysis; format: functional, cell-based; how it was run: as §3
[19] = system: Medulloblastoma cell; test: Cytotoxicity in Ptch-mutated in […] medulloblastoma cells expressing wildtype SMO by CellTiter-Glo analysis; format: functional, cell-based
[20] = Cytotoxicity in Ptch-mutated human Med1 cells expressing wildtype SMO by CellTiter-Glo analysis; format: functional, cell-based
[21] = system: Medulloblastoma cell; test: Antiproliferative activity against in […] medulloblastoma cells expressing SmoWT-MB cells from mouse assessed as cell proliferation by EdU analysis; format: functional, cell-based
How it was run: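 SmoWT-MB cells given 0.1uM GDC-0449 or LDE225 (or JQ1 1 uM); 10uM EdU added for final 6-8hrs; EdU+ cells detected by Click-iT flow cytometry or imaging, DAPI counterstain; proliferation index = EdU+/DAPI+ cells; group means ± SD.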

[22] = Toxicity in NSG mouse xenografted with Med1 cells assessed as survival of mouse at 50 mg/kg/day, ip; format: organism-based; details: in vivo
How it was run: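 Med1-MB cells carrying luciferase, 0.5x10e6, were injected into the cerebellum of NSG mice. After engraftment was confirmed, mice were randomized to JQ1 50 mg/kg IP daily or vehicle until euthanasia was required, and survival was recorded.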

[23] = system: Med1; test: Antitumor activity in […] Med1 cells xenografted in NSG mouse assessed as reduction in tumor growth at 50 mg/kg/day, ip; format: functional, organism-based
How it was run: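 Med1-MB cells carrying a lentiviral luciferase reporter, 2x10e6 injected into the flank of 4-6 week old NSG mice. After engraftment was confirmed, mice were randomized to JQ1 50 mg/kg IP daily or vehicle. Tumor growth was followed by IVIS imaging as average radiance; tumor size was also recorded at day 21 of treatment.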

[24] = system: Medulloblastoma cell; test: Antitumor activity in […] medulloblastoma cells expressing SmoD477G mutant xenografted in NSG mouse assessed as decrease in tumor growth at 50 mg/kg/day, ip; format: functional, organism-based
How it was run: (§4)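 SmoWT-MB or SmoD477G-MB cells, 2x10e6 per flank, injected into both flanks of 4-6 week old NSG mice. After engraftment mice were randomized to vehicle, JQ1 50 mg/kg IP qd or GDC-0449 100 mg/kg PO qd until euthanasia was required. Tumor growth was measured by caliper; data are group means ± S.E.M.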

[25] = system: Medulloblastoma cell; test: Antitumor activity in […] medulloblastoma expressing wildtype SMO xenografted in NSG mouse assessed as reduction in tumor growth at 50 mg/kg/day, ip; format: functional, organism-based; how it was run: as §4
[26] = system: Medulloblastoma cell; test: Induction of apoptosis in human wildtype SMO expressing medulloblastoma cells assessed as viable cells by annexin-V/PI staining based flow cytometric analysis (reference value: 74.9%); format: functional
[27] = system: Medulloblastoma cell; test: Induction of apoptosis in human wildtype SMO expressing medulloblastoma cells assessed as early apoptotic cells by annexin-V/PI staining based flow cytometric analysis (reference value: 0.59%); format: functional
[28] = Induction of apoptosis in human Med1 cells assessed as viable cells by annexin-V/PI staining based flow cytometric analysis (reference value: 96.4%); format: functional, Medulloblastoma cell
[29] = Induction of apoptosis in human Med1 cells assessed as early apoptotic cells by annexin-V/PI staining based flow cytometric analysis (reference value: 1.09%); format: functional, Medulloblastoma cell
[30] = Induction of apoptosis in human Med1 cells assessed as late apoptotic cells by annexin-V/PI staining based flow cytometric analysis (reference value: 0.60%); format: functional, Medulloblastoma cell
[31] = Induction of apoptosis in human Med1 cells assessed as necrotic cells by annexin-V/PI staining based flow cytometric analysis (reference value: 1.87%); format: functional, Medulloblastoma cell
[32] = system: Med1; test: Induction of cell cycle arrest in […] Med1 cells assessed as increased accumulation of cells in G1 phase by PI staining based FACS analysis; format: functional
How it was run: (§5)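 Med1-MB cells were treated with JQ1, fixed in 70% ethanol for 30 min at 4 °C, and stained with PI plus RNase A at 37 °C for 45 min. Cells were filtered through 70 um mesh, and cell-cycle distribution was read by FACS.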

[33] = system: Med1; test: Induction of cell cycle arrest in […] Med1 cells assessed as decreased accumulation of cells in S phase by PI staining based FACS analysis; format: functional; how it was run: as §5
[34] = system: Medulloblastoma cell; test: Antiproliferation of […] Hh driven medulloblastoma cells […] by cell titre glo assay; format: functional, cell-based
[35] = system: Medulloblastoma cell; test: Antiproliferation of human Hh driven medulloblastoma cells by cell titre glo assay; format: functional, cell-based
[36] = system: Medulloblastoma cell; test: Induction of apoptosis in mouse wildtype SMO expressing medulloblastoma cells assessed as necrotic cells by annexin-V/PI staining based flow cytometric analysis (reference value: 22%)
[37] = system: Medulloblastoma cell; test: Induction of apoptosis in mouse wildtype SMO expressing medulloblastoma cells assessed as late apoptotic cells by annexin-V/PI staining based flow cytometric analysis (reference value: 2.5%)
[38] = system: Basal cell carcinoma cell (Mus musculus); test: Antitumor activity in mouse basal cell carcinoma allografted in mouse assessed as reduction in tumor growth at 100 mg/kg/day, ip

Cc1sc2c(c1C)C(c1ccc(Cl)cc1)=N[C@@H](CC(=O)OC(C)(C)C)c1nnc(C)n1-2
Activity [1]: Active | Activity [2]: Active | Activity [3]: Active | Activity [4]: Active | Activity [5]: inactive | Activity [6]: inactive | inhibition [7]: Active | Activity [8]: Active | Activity [9]: Active | Activity [10]: Active | Activity [11]: inactive | inhibition [12]: Active | Activity [13]: inactive | Activity [14]: Active | Activity [15]: Active | Activity [16]: Active | Activity [17]: Active | Activity [18]: Active | IC50 [19]: ~50 nM | IC50 [20]: ~50 nM | Activity [21]: Active | Activity [22]: Non-Toxic | Activity [23]: Active | Activity [24]: Active | Activity [25]: Active | Activity [26]: 39.2% | Activity [27]: 0.64% | Activity [28]: 87.9% | Activity [29]: 0.35% | Activity [30]: 1.61% | Activity [31]: 10.1% | Activity [32]: Active | Activity [33]: Active | Activity [34]: Active | Activity [35]: Active | Activity [36]: 54.7% | Activity [37]: 5.44%

CNCc1ccc(C)c(NC(=O)c2ccc(Nc3nc(-c4ccccc4)c4ccccc4n3)cc2)c1
Activity [38]: Active
